Article PMC3607822 (The Journal of General Physiology, 2013)
Substitutions are numbered along the chain they refer to.

How the values were obtained:
[1] = target: T1, CNGA3 RR-QQ (R643Q, R646Q) channels (Homo sapiens, UniProt Q16281, R643Q/R646Q); assay: Inside-out patch clamp, CNGA3 RR-QQ; format: biochemical
T1 sequence (Q16281 1-694 R643Q/R646Q): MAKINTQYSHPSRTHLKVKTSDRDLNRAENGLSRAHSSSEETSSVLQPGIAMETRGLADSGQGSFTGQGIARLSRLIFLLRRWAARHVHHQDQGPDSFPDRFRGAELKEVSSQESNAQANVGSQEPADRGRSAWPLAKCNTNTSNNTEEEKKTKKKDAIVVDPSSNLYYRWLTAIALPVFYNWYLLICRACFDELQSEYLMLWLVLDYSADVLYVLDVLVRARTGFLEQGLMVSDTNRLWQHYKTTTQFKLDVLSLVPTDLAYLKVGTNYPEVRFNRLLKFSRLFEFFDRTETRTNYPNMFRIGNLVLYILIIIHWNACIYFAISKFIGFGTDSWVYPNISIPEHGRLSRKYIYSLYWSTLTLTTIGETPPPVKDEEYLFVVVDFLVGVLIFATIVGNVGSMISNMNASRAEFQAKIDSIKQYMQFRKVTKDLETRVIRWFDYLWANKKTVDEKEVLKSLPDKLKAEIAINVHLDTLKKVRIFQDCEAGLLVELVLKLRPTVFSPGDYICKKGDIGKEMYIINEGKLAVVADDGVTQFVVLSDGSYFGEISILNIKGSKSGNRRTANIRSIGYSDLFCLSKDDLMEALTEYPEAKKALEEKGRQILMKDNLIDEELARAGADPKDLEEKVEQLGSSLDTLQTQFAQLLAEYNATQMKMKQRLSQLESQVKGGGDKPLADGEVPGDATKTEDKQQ

[2] = target: CNGA3 ΔN (2-156) channels (Homo sapiens, UniProt Q16281); assay: Inside-out patch clamp, CNGA3 ΔN; format: biochemical
[3] = target: CNGA3 ΔN (2-156), 613X channels (Homo sapiens, UniProt Q16281); assay: Inside-out patch clamp, CNGA3 ΔN; format: biochemical
[4] = target: T2, CNGA3 RR-EE (R643E, R646E) channels (Homo sapiens, UniProt Q16281, R643E/R646E); assay: Inside-out patch clamp, CNGA3 RR-EE; format: biochemical
T2 sequence (Q16281 1-694 R643E/R646E): T1 sequence (Q16281 1-694 R643Q/R646Q) with Q643E, Q646E

[5] = target: CNGA1 with CNGB3 channels (UniProt Q00194+Q9NQW8); assay: Inside-out patch clamp, CNGA1 with CNGB3; format: biochemical, bovine, human; settings: 1 µM PIP3
Chain of CNGA1 with CNGB3 channels (Q00194 whole entry): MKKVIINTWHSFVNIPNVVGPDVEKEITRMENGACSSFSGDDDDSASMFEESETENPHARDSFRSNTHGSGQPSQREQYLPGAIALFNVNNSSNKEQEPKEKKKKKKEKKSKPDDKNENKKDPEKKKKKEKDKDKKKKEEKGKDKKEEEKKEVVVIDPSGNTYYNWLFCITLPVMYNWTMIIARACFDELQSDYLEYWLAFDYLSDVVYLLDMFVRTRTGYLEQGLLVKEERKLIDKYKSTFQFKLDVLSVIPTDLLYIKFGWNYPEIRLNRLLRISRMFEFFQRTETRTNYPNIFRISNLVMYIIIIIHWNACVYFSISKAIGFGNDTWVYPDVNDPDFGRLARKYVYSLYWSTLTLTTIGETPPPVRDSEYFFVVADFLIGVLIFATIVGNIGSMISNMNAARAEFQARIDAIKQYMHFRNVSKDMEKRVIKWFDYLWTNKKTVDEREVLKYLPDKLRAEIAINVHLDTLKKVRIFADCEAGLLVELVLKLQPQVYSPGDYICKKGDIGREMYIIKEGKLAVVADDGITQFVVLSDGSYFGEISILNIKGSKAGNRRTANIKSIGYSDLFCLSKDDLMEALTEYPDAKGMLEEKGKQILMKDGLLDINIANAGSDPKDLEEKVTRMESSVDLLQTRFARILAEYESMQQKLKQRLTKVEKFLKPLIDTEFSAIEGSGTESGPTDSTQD
Chain of CNGA1 with CNGB3 channels (Q9NQW8 whole entry): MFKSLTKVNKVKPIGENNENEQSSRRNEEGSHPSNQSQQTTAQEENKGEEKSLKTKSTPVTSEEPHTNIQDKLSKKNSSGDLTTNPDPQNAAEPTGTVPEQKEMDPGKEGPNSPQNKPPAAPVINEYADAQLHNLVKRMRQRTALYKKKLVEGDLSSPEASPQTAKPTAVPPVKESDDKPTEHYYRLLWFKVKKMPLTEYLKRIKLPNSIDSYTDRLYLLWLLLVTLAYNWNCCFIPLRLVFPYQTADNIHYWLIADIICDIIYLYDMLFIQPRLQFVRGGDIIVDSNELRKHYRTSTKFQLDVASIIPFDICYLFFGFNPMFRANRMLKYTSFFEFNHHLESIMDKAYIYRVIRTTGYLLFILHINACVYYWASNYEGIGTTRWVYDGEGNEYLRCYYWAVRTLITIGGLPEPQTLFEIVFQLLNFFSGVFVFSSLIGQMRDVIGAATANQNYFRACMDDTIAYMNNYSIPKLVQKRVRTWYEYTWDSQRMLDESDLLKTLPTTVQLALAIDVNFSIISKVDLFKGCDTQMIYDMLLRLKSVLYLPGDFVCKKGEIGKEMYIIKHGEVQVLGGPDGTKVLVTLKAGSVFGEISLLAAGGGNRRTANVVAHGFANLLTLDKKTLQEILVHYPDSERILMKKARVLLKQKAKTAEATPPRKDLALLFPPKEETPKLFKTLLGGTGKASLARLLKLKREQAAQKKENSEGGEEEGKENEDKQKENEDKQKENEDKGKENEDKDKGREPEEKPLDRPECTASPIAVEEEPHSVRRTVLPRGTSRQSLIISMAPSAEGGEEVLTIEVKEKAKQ
Method in brief: (§1)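 Subunit cRNAs (~20 ng, B in excess over A) injected into stage IV Xenopus oocytes; inside-out patches 2–7 d later, 20–22°C, symmetric 130 mM NaCl, 0.2 mM EDTA, 3 mM Hepes pH 7.2. Heteromer formation checked by 25 µM l-cis-diltiazem with 1 mM cGMP. diC8 phosphoinositides applied intracellularly in phosphatase-inhibitor cocktail. cGMP dose–response at +80 mV, leak-subtracted, Hill fit before/after for K1/2; mean ± SEM.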

[6] = system: tandem A3//N7R-A,613X heterodimer channels; assay: Inside-out patch clamp, A3 WT//A3 N7R-A,613X tandem dimers; format: biochemical, human; settings: from K1/2 and h before and after PIP3
[7] = target: CNGA3 with CNGB1 channels (Homo sapiens, UniProt Q14028+Q16281); assay: Inside-out patch clamp, CNGA3 with CNGB1; format: biochemical; settings: 1 µM PIP3
Method in brief: as §1

CNGA1 homomeric channels = CNGA1 homomeric channels (Bos taurus, UniProt Q00194); assay: Inside-out patch clamp, homomeric CNGA1; format: biochemical, bovine; settings: PIP3 or PIP2 application
Chain of CNGA1 homomeric channels (Q00194 whole entry): as the sequence (Q00194 whole entry) above

A2ΔN+B3 channels = A2ΔN+B3 channels (UniProt Q00195+Q9NQW8, DEL61-90); assay: Inside-out patch clamp, A2ΔN+B3; format: biochemical, rat, human; settings: 1 µM PIP3
Method in brief: as §1

[8] = target: GST fusion of CNGA3 N-terminal region (A3N, amino acids 1–164) (Homo sapiens, UniProt Q16281); assay: In vitro PIP3-agarose bead pull-down, A3N; format: binding; settings: PIP3-agarose beads, anti-GST immunoblot
Method in brief: (§2)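 Recombinant GST fusions of channel fragments expressed in E. coli and purified; soluble fraction kept after 20,000 g, 4°C, 30 min. Protein (2 µg/ml) rocked with PIP3- or control agarose beads, 2 h, 4°C, in 10 mM Hepes pH 7.4, 50 mM NaCl, 2 mM EDTA, 0.25% Triton X-100, 0.25% NP-40. Five washes, elution in sample buffer, reducing SDS gel, anti-GST (1:2,000, overnight) immunoblot, chemiluminescence; […].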

[9] = system: PA-LP+RR-QQ CNGA3 channels; assay: Inside-out patch clamp, coexpression of A3 PA-LP with A3 RR-QQ; format: biochemical, human; settings: 1 µM PIP3
[10] = target: GST fusion of CNGA3 C-terminal region (A3C, amino acids 612–694) (Homo sapiens, UniProt Q16281); assay: In vitro PIP3-agarose bead pull-down, A3C; format: binding; settings: PIP3-agarose beads, anti-GST immunoblot; not quantitative
Method in brief: as §2

GST fusion A3N7R-A = GST fusion A3N7R-A (Homo sapiens, UniProt Q16281, R101A/R103A/R72A/R75A/R81A/R82A/R86A); assay: In vitro PIP3-agarose bead pull-down, A3N7R-A; format: binding; settings: PIP3-agarose beads, anti-GST immunoblot; compared with A3N
Method in brief: as §2

[11] = read-out: K1/2 cGMP, +80 mV, no PIPn

Compound | Hill coefficient ([1]; cGMP activation) | EC50 [1, 11] [µM] | Po max cGMP ([1]; saturating cGMP) | Hill coefficient ([2]; cGMP activation) | EC50 [2, 11] [µM] | Hill coefficient ([3]; cGMP activation) | EC50 [3, 11] [µM] | Hill coefficient ([4]; cGMP activation) | EC50 [4, 11] [µM] | Po max cGMP ([4]; saturating cGMP) | regulation of K1/2 cGMP by PIP3 [5] | change in the energetics of channel opening produced by PIP3 (ΔΔG) [6] [kcal/mol] | regulation of K1/2 cGMP by PIP3 [7] | effect on relative cAMP efficacy (CNGA1 homomeric channels) | regulation of K1/2 cGMP by PIP3 (A2ΔN+B3 channels) | in vitro PIP3 binding [8] | Imax cAMP/cGMP (PIP3/control) [9] | in vitro PIP3 binding [10] | in vitro PIP3 binding (GST fusion A3N7R-A)
Nc1nc2c(ncn2[C@@H]2O[C@@H]3COP(=O)(O)O[C@H]3[C@H]2O)c(=O)[nH]1 [cGMP, cyclic guanosine monophosphate] | 2.00 ± 0.00 (3) | 7.45 ± 0.63 | 0.94 ± 0.01 (3) | 1.77 ± 0.07 (9) | 9.16 ± 0.65 | 1.66 ± 0.10 (6) | 15.8 ± 2.8 | 1.95 ± 0.05 (4) | 8.29 ± 0.47 | 0.93 ± 0.03 (4) | – | – | – | – | – | – | – | – | –
phosphatidylinositol (3,4,5)-trisphosphate [PIP3] | – | – | – | – | – | – | – | – | – | – | PIP3-sensitive | 1.29 ± 0.08 | PIP3-sensitive | decreased relative cAMP efficacy | insensitive to regulation by PIP3 | able to directly bind PIP3 | 1.67 ± 0.06 | binding was observed | attenuated binding to PIP3 beads
